High-throughput results (PubChem BioAssay)
This is one part of a sample in which hits are shown more often than they occur.
HCT116 PTEN-null = growth suppression of PTEN-null HCT116, primary screen, cell-based, CellTiter-Glo | HCT116 PTEN-null viability, 60 h; active compounds read low | AID 827, 2007 | 140,000 tested, 1.2% active | viability, % at 10 µM;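 active means viability at or below a set limit, 4 SD under the median of all tested compounds, cut at about 3.7% in these data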;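 further: PTEN knockout HCT116 line with beta catenin targeted HCT116 as companion control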
Lung fibro prol = antiproliferative effect on LL 47 fibroblasts – human, LL 47 cells, CellTiter-Glo luminescence, primary screen | LL 47 human lung fibroblast viability, ATP luminescence; active compounds read low | viability, % at 10 µM | 85,000 tested, 1.1% active | AID 719, 2007;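 active means viability at or below 50% in the single dose screen; inactive means viability above 50%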;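 further: compound exposure lasted 72 h before the ATP readout; 100% = median luminescence of untreated cell-only wells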
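Material: Human LL 47 lung fibroblast cells | Input: 1,150 cells/well | Buffer or medium: IMEM plus 15% FBS | Compound dosing: 0.1% DMSO in all compound wells | Times: Overnight cell rest, 72 h compound treatment at 37 °C | Signal: CellTiter-Glo luminescence measuring cellular ATP | Measure: % viability versus median cells-only luminescence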
HUVEC inhibit = inhibitors of HUVEC proliferation, primary screen, cell-based, 384-well; 86,000 tested, 1.1% active; AID 648, 2007; viability, % at 10 µM (by protocol); CellTiter-Glo luminescence, 72 h; active compounds read low;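 active means viability at or below 30%; inactive means viability above 30%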;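 further: 100% = median luminescence of DMSO-only cell control wells on each plate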
HCT116 bCat-KO = primary screen for growth suppressors in beta-catenin knockout HCT116 cells (colon tumor, human). AID 818, 2007. HCT116 beta-catenin knockout viability, CellTiter-Glo, 60 h; active compounds read low. viability, % at 10 µM. 140,000 tested, 1.5% active;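 active means viability at or under a set limit, the compound median less 4 SD, cut at about 6% in these data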;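 further: 0% = Hyamine 1622 control at 20 µM and 100% = untreated cell control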
H69AR growth 86K = proliferation blockers of H69AR lung cancer cells, primary screen, cell-based, human, 86K library. 85,000 tested, 6% active. H69AR lung tumor viability, ATP luminescence, 72 h; active compounds read low. viability, % at 10 µM;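 active means viability at or below 40%; inactive means viability above 40%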;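 further: multidrug resistant small cell line overexpressing MRP-1 efflux transporter; 100% = mean luminescence of untreated control wells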
Starred values were filed as active, the others as inactive; / = no result given.

SMILES | HCT116 PTEN-null | Lung fibro prol | HUVEC inhibit | HCT116 bCat-KO | H69AR growth 86K
N#Cc1cc2ccccc2nc1SCC(=O)Nc1ccc(S(=O)(=O)N2CCCC2)cc1 | 67.8 | 87.7 | 76.2 | 61.5 | 52.6
O=c1cc(Nc2ccc3c(c2)OCO3)[nH]c(=O)n1-c1ccc(Br)cc1 | 97.2 | 97.1 | 75.6 | 82.4 | 35.4*
O=c1cc(Nc2ccc3c(c2)OCCO3)[nH]c(=O)n1-c1ccc(Br)cc1 | 46.5 | 94.9 | 82.6 | 27.5 | 37.4*
COc1ccc(OC)c(/C(O)=C/C(=O)C(=O)Nc2cc(C)ccc2OC)c1 | 84.9 | 93.0 | 92.8 | 85.7 | 63.4
O=Cc1ccc2noc(-c3ccc(Cl)cc3)c2c1 | 23.1 | 104.9 | 80.5 | 31.3 | 38.5*
Cc1[nH]nc2c1C(c1ccoc1)C(C#N)=C(N)O2 (configuration not stated) | 82.3 | 99.6 | 92.1 | 96.3 | 97.0
CCOc1c(Br)cc(CNCc2cccs2)cc1OC | 90.6 | / | / | 91.7 | /
O=C(O)c1cccc(NC(=S)NC(=O)C(c2ccccc2)c2ccccc2)c1 | 91.8 | / | / | 97.9 | /
CCN(CC)CCNc1ccc(CO)c2sc3ccccc3c(=O)c12 | 1.9* | / | / | 1.9* | /
COc1ccc(C(CC(=O)NCc2ccco2)c2ccc(F)cc2)cc1 (configuration not stated) | 83.3 | 91.0 | 91.7 | 85.9 | 96.7
CCN(CC)S(=O)(=O)c1ccc2c(c1)nc(SCC(=O)N1CCOCC1)n2-c1ccccc1OC | 88.5 | / | / | 85.6 | /
CN1CCN(C2=Cc3ccccc3Sc3cc(F)c(Cl)cc32)CC1 | 27.5 | 94.4 | 8.8* | 21.7 | 0.0*
CCOC(=O)C1CCCN(C(=O)Cn2sc3nc(C)cc(C)c3c2=O)C1 (configuration not stated) | 1.7* | 82.6 | 93.3 | 14.2 | 1.1*
C=CCn1c(SCC(=O)c2c(N)n(CCC)c(=O)n(C)c2=O)nc2sc(CC)cc2c1=O | 35.6 | 46.5* | 83.0 | 40.8 | 7.7*
CCOC(=O)CC(C)(C)/C(C)=N/Nc1ccc([N+](=O)[O-])cc1[N+](=O)[O-] | 70.1 | / | / | 77.0 | /
O=c1oc2ccccc2cc1-c1nnc(NCc2ccco2)s1 | 35.1 | 91.0 | 71.1 | 58.1 | 32.2*
COc1ccc(Nc2ccc3c(c2)=NC2(CCCCC2)[N+]=3[O-])cc1 | 1.2* | / | / | 1.1* | /
COc1ccc(OC)c(N=c2ssnc2Cl)c1 | 93.7 | / | / | 97.2 | /
CCOC(=O)C1=C(c2cccc(Oc3ccccc3)c2)NC(=S)NC1C (configuration not stated) | 48.0 | / | / | 37.1 | /
COCCCn1c(Cc2csc(Nc3ccc(F)cc3)n2)nnc1SCC(N)=O | 91.7 | / | / | 97.1 | /
COc1cc2c(cc1OC)C(C1C(=O)CCCC1=O)N(C(=O)CCl)CC2 (configuration not stated) | 98.6 | / | / | 93.9 | /
Cc1ccc(C)c(Cc2c(C)nc3c(C(=O)NCc4ccc5c(c4)OCO5)cnn3c2C)c1 | 51.2 | 91.5 | 89.8 | 61.3 | 60.8
CCOC(=O)c1ccc(N/C=C\C(=O)c2cccc(OC)c2)cc1 | 82.7 | / | / | 75.8 | /
Nc1cc(Br)c(N)c(Br)c1 | 98.5 | 97.3 | 92.4 | 93.5 | 23.0*
Cc1cc(C)n(-c2nc3sc4c(c3c(=O)[nH]2)CCCC4)n1 | 2.6* | 51.0 | 52.7 | 4.7* | 27.8*
SMILES | HCT116 PTEN-null | Lung fibro prol | HUVEC inhibit | HCT116 bCat-KO | H69AR growth 86K
Fc1cccc(Nc2ncnc3c2cnn3-c2ccccc2)c1 | / | 85.8 | 76.1 | / | 14.5*
CCC1CCCCN1C(=O)CSc1nc2c([nH]c3ccccc32)c(=O)n1C (configuration not stated) | 76.3 | 105.3 | 85.4 | 88.4 | 33.5*
CCc1nnc(NC(=O)c2ccc3c(c2)C(=O)N(C(C)(C)C)C3=O)s1 | 96.7 | 101.2 | 86.5 | 98.6 | 38.7*
CCOC(=O)CS(=O)(=O)c1nc(-c2ccccc2)cc(C(F)(F)F)n1 | 95.3 | 3.8* | 12.2* | 93.0 | 1.6*
Cc1ccccc1NC(=O)CC1SC(=O)N(c2ccccc2)C1=O (configuration not stated) | 107.8 | 102.8 | 90.8 | 88.7 | 104.8
CCc1cc2c(=O)n(Cc3ccco3)c(SCC(=O)N3CCCc4ccccc43)nc2s1 | 59.9 | 89.3 | 90.0 | 61.0 | 101.9
CC(=O)N1CCCc2cc(S(=O)(=O)N(CC(C)C)CC(C)C)ccc21 | 82.8 | 96.3 | 95.0 | 91.5 | 82.9
COC(=O)[C@@H]1C[C@]2(OC(=O)c3ccccc3)C=CC(=O)C[C@@H]2N1C(=O)OCc1ccccc1 | 2.5* | / | / | 3.0* | /
CCN1CCN(c2ccc(NC(=O)CCc3c(C)nc4c(-c5ccccc5)c(C)nn4c3C)cc2)CC1 | 1.9* | / | / | 0.9* | /
COc1ccc(C2C(C(=O)OC3CCCCC3)=C(C)Nc3nnnn32)c(OC)c1OC (configuration not stated) | 68.7 | 92.9 | 100.1 | 66.4 | 7.3*
Cc1ccc(C)c(N2CCN(C(=O)C(Cc3ccccc3)n3cccc3)CC2)c1 (configuration not stated) | 67.3 | 90.3 | 109.9 | 68.8 | 22.0*
Clc1ccc2nc(N3CCNCC3)nc(-c3ccccc3)c2c1 | 1.3* | 2.4* | 4.3* | 1.2* | 0.8*
C=CCNC(=O)COc1cc(C)ccc1C | 89.3 | / | / | 87.8 | /
COc1ccc(NC(=O)c2nc[nH]c2C(=O)Nc2ccccc2C)cc1 | 15.5 | 66.1 | 53.1 | 16.9 | 19.7*
CCOC(=O)C(C)Oc1cccc2c(=O)n(CC(=O)NCc3ccc4c(c3)OCO4)ccc12 (configuration not stated) | 6.9 | 59.9 | 50.5 | 7.7 | 30.5*
O=C1CSC(=S)N1Cc1cccnc1 | 3.2* | 36.5* | 51.2 | 3.9* | 1.2*
CCCCN(CCCC)C(=S)NC(=O)c1ccccc1Cl | 62.7 | / | / | 51.0 | /
COc1ccc(C(C(=O)OC(C)CN(C)C)c2ccccc2)cc1 (configuration not stated) | 100.9 | / | / | 85.8 | /
CC(=O)C1=C(C)NC(SCC(=O)c2ccc(-c3ccccc3)cc2)=C(C#N)C1c1cccnc1 (configuration not stated) | 18.0 | 77.2 | 59.0 | 21.0 | 6.2*
CCOC(=O)c1sc2nc(C)cc(C)c2c1N | 85.1 | 102.4 | 99.4 | 66.8 | 101.8
COc1ccc(S(=O)(=O)Nc2cc3c4c(oc3c3ccccc23)CC(C)(C)CC4=O)cc1 | 22.7 | 100.3 | 68.9 | 39.0 | 15.4*
CC1CCC(NC(=O)CC(C)(C)Cc2nc3ccccc3c(=O)[nH]2)CC1 (configuration not stated) | 81.7 | 96.7 | 70.6 | 78.1 | 24.6*
Cc1nc(SCC(=O)NCCc2ccccc2)nc(C)c1C | 100.2 | 105.2 | 98.7 | 98.7 | 88.5
CCc1nc(SCC(=O)NCc2ccco2)c2c3c(sc2n1)CCCC3 | 77.6 | 105.8 | 55.1 | 85.8 | 57.2
COc1ccccc1Nc1ncccc1C(=O)NCc1ccccc1 | 87.7 | 88.3 | 76.5 | 89.1 | 76.6
O=C(O)CCCNC(=O)c1cccc(C(=O)NCCCC(=O)O)n1 | 98.5 | / | / | 104.2 | /
CN(C)CCNC(=S)Nc1ccc(Br)cc1 | 94.1 | / | / | 94.5 | /
CC(C)CC(NC(=O)OC(C)(C)C)C(=O)NC(C(=O)NC(C)C(N)=O)C(C)C (configuration not stated) | 102.2 | 93.6 | 87.5 | 84.9 | 99.5
